Compound activity deposited in PubChem by several laboratories.
This is a sample that favours compounds with a hit; in the whole collection about 1.6% have one here.
proKLK7 act = proKLK7 zymogen activators, primary screen, biochemical, fluorescence intensity | activation, % at 7 µM | actives 0.9% (n = 370,000) | Kallikrein-7 (Homo sapiens), P49862 | AID 652039, 2013 | purified proKLK7, EDANS-DABCYL substrate fluorescence; 100% is mature enzyme control, 0% vehicle;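 active = activation above the mean of all tested compounds plus 3 SD, computed per campaign excluding outliers beyond control limits, cut at about 13% in these data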
Neddyl block = inhibitors of cullin neddylation, primary screen, biochemical, TR-FRET, uHTS, NAE and Ubc12. NEDD8-conjugating enzyme Ubc12 (Homo sapiens) + NEDD8-activating enzyme E1 regulatory …. calls only at 25 µM. actives 0.58% (n = 360,000). AID 651699, 2012; in the data active = inhibition above about 36%
Target sequence (P61081 whole entry, looked up): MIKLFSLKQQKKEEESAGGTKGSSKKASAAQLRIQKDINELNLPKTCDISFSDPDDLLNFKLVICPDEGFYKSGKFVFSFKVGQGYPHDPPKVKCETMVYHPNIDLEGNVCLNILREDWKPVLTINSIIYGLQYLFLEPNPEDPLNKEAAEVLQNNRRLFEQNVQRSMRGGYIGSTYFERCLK
Target sequence (Q13564 whole entry, looked up): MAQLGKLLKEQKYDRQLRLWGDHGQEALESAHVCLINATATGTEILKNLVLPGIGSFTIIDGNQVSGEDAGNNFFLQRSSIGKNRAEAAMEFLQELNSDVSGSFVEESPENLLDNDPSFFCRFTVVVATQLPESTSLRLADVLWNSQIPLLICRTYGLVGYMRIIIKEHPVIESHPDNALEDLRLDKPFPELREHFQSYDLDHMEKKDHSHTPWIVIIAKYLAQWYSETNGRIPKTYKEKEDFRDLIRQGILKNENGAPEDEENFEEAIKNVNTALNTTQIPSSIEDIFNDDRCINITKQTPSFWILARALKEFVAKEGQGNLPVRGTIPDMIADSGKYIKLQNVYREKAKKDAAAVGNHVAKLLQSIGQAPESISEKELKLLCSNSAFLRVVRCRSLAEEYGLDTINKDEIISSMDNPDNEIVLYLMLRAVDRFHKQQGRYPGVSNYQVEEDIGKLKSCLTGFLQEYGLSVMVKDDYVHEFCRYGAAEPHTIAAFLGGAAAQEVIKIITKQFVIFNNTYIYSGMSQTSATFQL
procasp3 activ = activators of human procaspase-3 D3A mutant, primary screen, biochemical, absorbance, PC-3 D3A mutant, single concentration; Caspase-3 (Homo sapiens), P42574; recombinant procaspase-3 D3A, Ac-DEVD-pNA absorbance 405 nm; activation, % at 8.5 µM; actives 0.11% (n = 330,000); AID 463141, 2010;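 active = activation above the mean of all tested compounds plus 3 SD, cut at about 21% in these data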
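Assay system – Procaspase-3 D3A mutant · Benchmarks – DMSO low control, extra-enzyme high control · Technique – 405 nm absorbance of p-nitroaniline, reads at 0 and 120 min · Doses – 8.5 µM nominal · Measure – % activation between DMSO and enzyme-spiked controls · Also added – Ac-DEVD-pNA chromogenic peptide substrate · Schedule – 1 h compound preincubation, 2 h substrate hydrolysis at 25 °C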
procasp7 counter = procaspase-7 activators, primary screen, counter-screen for procaspase-3 activator project, biochemical, absorbance, HTS, human; Caspase-7 (Homo sapiens), P55210; recombinant procaspase-7, Ac-DEVD-pNA absorbance 405 nm; D23A/D198A/D206A triple mutant, cannot self-cleave; scale: DMSO 0, 5 µM enzyme 100; activation, % at 8.5 µM; actives 0.093% (n = 330,000); AID 463210, 2010;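 active = percent activation above the screen-wide mean plus 3 SD, cut at about 25% in these data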
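System: Uncleavable procaspase-7 mutant enzyme; Amount: 2 µM procaspase-7 mutant as dispensed; Schedule: 1 h compound preincubation, 2 h substrate cleavage, 25 °C; Measured by: 405 nm absorbance of p-nitroaniline; Evaluation: percent activation from buffer-corrected 0–120 min absorbance change; Control set: low DMSO alone, high DMSO plus 5 µM PC-7.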
proKLK7 act conf = proKLK7 zymogen activators, confirmation, biochemical, fluorescence intensity, triplicate | actives 68% (n = 3,200) | shares compounds with proKLK7 act | purified proKLK7, EDANS-DABCYL substrate fluorescence; scaled: vehicle 0, mature enzyme 100 | activation, % at 7 µM;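 active = activation, as change over the incubation, above the mean of all tested compounds plus 3 SD, cut at about 13% in these data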
EDANS-DABCYL int = EDANS-DABCYL substrate optical interference, artefact control for kallikrein-7 zymogen activator project, biochemical, fluorescence intensity, high throughput; shares compounds with proKLK7 act; no enzyme, 4 h; solvent 0%, active enzyme control 100%; activation, % at 7 µM; actives 80% (n = 3,200); AID 686952, 2013;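 active = activation above the all-compound mean plus 3 SD, ignoring values outside control-based bounds, cut at about 4.8% in these data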;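 note: value is the 4 h activation minus the activation read at time zero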
K7 EDANS ctr = optically interferes with EDANS-DABCYL fluorescence, kallikrein-7 activator counter-screen; shares compounds with proKLK7 act; EDANS-DABCYL peptide fluorescence interference, no enzyme; EC50, µM; actives 20% (n = 250);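 active = compounds that raise the fluorescence signal in this interference counterscreen, with EC50 at or below 10 µM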;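 note: intact quenched peptide substrate alone read at 355 nm excitation and 520 nm emission; signal is fluorescence gain from T0 to T4 after four hours at room temperature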
Large screens that a line does not name were inactive (follow-up assays come after a bar, where shown).

COc1cc2oc3cc(C)oc(=O)c3c2cc1OC	proKLK7 act 35.4 (not shown: Neddyl block) | proKLK7 act conf 59.5 | EDANS-DABCYL int 72.8
CCC(C)NC(=O)CNc1nnnn1-c1ccccc1 (stereo not given)	none (no result: Neddyl block, procasp3 activ, procasp7 counter)
CSC1=C(C#N)C(c2ccc(Cl)cc2)C2=C(CC(C)(C)CC2=O)N1 (stereo not given)	none
COc1ccccc1N(O)C1CC(=O)N(c2ccc(F)cc2)C1=O (stereo not given)	none
CCN(C(=O)C1CCN(c2ncccn2)CC1)c1ccccc1	none (no result: Neddyl block, procasp3 activ, procasp7 counter)
Cc1ccc(-c2nc3ncccn3c2NC(=O)Nc2ccc(F)cc2)cc1	proKLK7 act 13 (no result: Neddyl block, procasp3 activ, procasp7 counter) | proKLK7 act conf inactive | EDANS-DABCYL int inactive
Cc1ccc(C)n1-c1ccccc1N	none (no result: proKLK7 act, Neddyl block)
Cc1ccc(Cl)cc1-c1cc(C(=O)NCc2cc(C(F)(F)F)cc(C(F)(F)F)c2)[nH]n1	none (no result: procasp3 activ, procasp7 counter)
O=C(c1ccco1)N1CCN(C(=O)c2cc3c(s2)-c2ccccc2OC3)CC1	proKLK7 act 22.9 (not shown: Neddyl block) | proKLK7 act conf inactive | EDANS-DABCYL int inactive
CCc1cc2c(nc1CC)CCCN2S(=O)(=O)c1ccc(C)cc1	none (no result: Neddyl block, procasp3 activ, procasp7 counter)
COc1cc2c(cc1OC)CN(CCC(=O)c1ccc(Br)cc1)CC2	proKLK7 act 13.7 (not shown: Neddyl block) | proKLK7 act conf inactive | EDANS-DABCYL int 7.8
COc1ccc2[nH]c3c(c2c1)CCN1C(=O)N([C@@H](C)C(=O)NCc2ccc(C)cc2)C(=O)[C@]31C	none
COc1ccc(-c2cn3cccnc3n2)cc1Br	proKLK7 act 31.8 (not shown: Neddyl block) | proKLK7 act conf 78.8 | EDANS-DABCYL int 75.3
CCC(C)NC(=O)c1cc2cc3ccc(OC)cc3nc2s1 (stereo not given)	proKLK7 act 30.4 (not shown: Neddyl block) | proKLK7 act conf inactive | EDANS-DABCYL int 5.7
CC(=O)Nc1nc2n(n1)C(c1ccccc1)C=C(c1ccccc1)N2 (stereo not given)	none (not shown: proKLK7 act, Neddyl block)
COC(=O)C(=O)C/C(=N/Nc1ncnc2ccccc12)c1ccc(Cl)cc1	none
COc1ccc(NC(=O)Cn2c(CCC(=O)O)ccc2-c2ccccc2)cc1	none
COC(=O)C1=C(C)N(Cc2ccc(C(F)(F)F)cc2)C(=NCc2ccccc2)NC1c1ccc(C(F)(F)F)cc1 (stereo not given)	none (no result: Neddyl block, procasp3 activ, procasp7 counter)
COc1ccc2cc3cc(C(=O)NCCCN4CCOCC4)oc3nc2c1	proKLK7 act 49 (not shown: Neddyl block) | proKLK7 act conf 64 | EDANS-DABCYL int 69
O=C1NC(c2ccc(O)cc2)Nc2ccccc21 (stereo not given)	proKLK7 act 28.5 (not shown: Neddyl block) | proKLK7 act conf 25.2 | EDANS-DABCYL int 26.9
CC(=O)OC1CCC2(C)C(CCC3C2CC(=O)C2(C)C3CC(C3CCCC3=O)C2C(C)=O)C1 (stereo not given)	none (no result: procasp3 activ, procasp7 counter)
COCCCNC(=O)C1CCN(C(=O)c2oc3cc4sc(N(C)C)nc4cc3c2C)CC1	proKLK7 act 21.0 (not shown: Neddyl block) | proKLK7 act conf inactive | EDANS-DABCYL int inactive
CCCCN(CC)CCCNC(=O)c1cc2c(=O)[nH]c3ccccc3c2s1	proKLK7 act 14.7 (not shown: Neddyl block) | proKLK7 act conf inactive | EDANS-DABCYL int 6.2
COc1cc([N+](=O)[O-])ccc1NC(=O)CN1CCc2cc(OC)c(OC)cc2C1	proKLK7 act 24.9 (no result: procasp3 activ, procasp7 counter) | proKLK7 act conf inactive | EDANS-DABCYL int inactive
COc1cc(OC)cc(C(=O)Nc2cc(-c3cn4cccnc4n3)ccc2C)c1	proKLK7 act 13.6 (not shown: Neddyl block) | proKLK7 act conf inactive | EDANS-DABCYL int inactive
COc1cc2c(cc1OC)CN(C(=O)CCNC(=O)c1ccc(Br)cc1)CC2	none (no result: procasp3 activ, procasp7 counter)
CCN(CC)CCCNC(=O)C1CCN(C(=O)c2oc3cc4sc(N(C)C)nc4cc3c2C)CC1	proKLK7 act 13.3 (not shown: Neddyl block) | proKLK7 act conf inactive | EDANS-DABCYL int 9.0
O=C1N/C(=C/c2ccc(N3CCOCC3)o2)C(=O)N1c1ccccc1	proKLK7 act 20 | proKLK7 act conf inactive | EDANS-DABCYL int 10
O=C(NCCCN1CCOCC1)c1cc2c(=O)[nH]c3ccccc3c2s1	proKLK7 act 13.6 (not shown: Neddyl block) | proKLK7 act conf inactive | EDANS-DABCYL int 12.0
O=C1CCCN1CCCNc1nc(NCc2cccs2)nc2ccsc12	none (no result: procasp3 activ, procasp7 counter)
O=C(Nc1nc2ncccn2c1-c1ccc(F)c(F)c1)C1CC1	proKLK7 act 18 (no result: Neddyl block, procasp3 activ, procasp7 counter) | proKLK7 act conf 20 | EDANS-DABCYL int 24
CCCCN(CC)CCNC(=O)c1cc2c(=O)[nH]c3ccc(C)cc3c2s1	proKLK7 act 15.7 (not shown: Neddyl block) | proKLK7 act conf inactive | EDANS-DABCYL int inactive
COc1ccc(CN2C(=O)Cc3c2nc(N)c2c(N)nc(N4CCOCC4)c(C#N)c32)cc1	proKLK7 act 55.1 | proKLK7 act conf inactive | EDANS-DABCYL int inactive
COCC(=O)NCCc1ccc(S(N)(=O)=O)cc1	none
Cc1ncc(CO)c(/C=N/NC(=O)c2ccoc2C)c1O	none (not shown: Neddyl block, procasp3 activ, procasp7 counter)
O=C1CC(N(O)c2ccccc2)C(=O)N1c1cc(Cl)cc(Cl)c1 (stereo not given)	proKLK7 act 48 | proKLK7 act conf 645 | EDANS-DABCYL int 617
Cc1coc2cc3oc(=O)c(CC(=O)N(C)CC(=O)O)c(C)c3cc12	proKLK7 act 13.5 (not shown: Neddyl block) | proKLK7 act conf 13.7 | EDANS-DABCYL int 17.4
N#Cc1c(N2CCCCC2)nc(N)c2c(N)nc3c(c12)CC(CCl)O3 (stereo not given)	proKLK7 act 14.5 | proKLK7 act conf inactive | EDANS-DABCYL int inactive
CCNC(=O)N(C)[C@H]1C[C@H]2c3[nH]c4cccc(-c5ccc6c(c5)OCO6)c4c3CCN2C[C@H]1[C@H](C)O	none (no result: Neddyl block, procasp3 activ, procasp7 counter)
O=C(NC1CCN(Cc2ccccc2)CC1)c1ccc(Cn2c(=S)[nH]c3ccc(N4CCOCC4)cc3c2=O)cc1	none
O=c1oc2c(CN3CCOCC3)c(O)ccc2c2c1CCCC2	proKLK7 act 52 (not shown: Neddyl block) | proKLK7 act conf 69 | EDANS-DABCYL int 64
CC(=O)Oc1c(-c2ccco2)oc2ccccc2c1=O	proKLK7 act 13.9, Neddyl block active | proKLK7 act conf 21.4 | EDANS-DABCYL int 18.8
CCS(=O)(=O)Nc1cccc(-c2nc3cccnc3s2)c1	none
Cc1cc(C)n2c(Br)c(CN3CCCC(C)C3)nc2n1 (stereo not given)	proKLK7 act 14.9 (not shown: Neddyl block) | proKLK7 act conf 14.0 | EDANS-DABCYL int 15.6
O=C(Nc1ccc(-c2cn3ccccc3n2)cc1)c1cccs1	none (not shown: Neddyl block)
CC(C)c1cc(C(C)C)c(S(=O)(=O)N2CCC(C(=O)NCc3cccs3)CC2)c(C(C)C)c1	none (no result: Neddyl block, procasp3 activ, procasp7 counter)
